Source: ChEMBL document CHEMBL1145466, “Effects of carbapenem exposure on the risk for digestive tract carriage of intensive care unit-endemic carbapenem-resistant Pseudomonas aeruginosa strains in critically ill patients” (2007)

Experiments:
[1] = system: Pseudomonas aeruginosa; experiment: Antimicrobial activity against carbapenem-resistant Pseudomonas aeruginosa isolate; format: functional
Summary of the method: (§1)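 P. aeruginosa isolates came from rectal and oropharyngeal swabs of ICU patients, plated on MacConkey agar and incubated at 37°C for 48 h. Gram-negative, oxidase-positive bacilli were identified by conventional biochemical tests. Intermediate isolates were scored as resistant. Clonality was checked by PFGE (6 V/cm, 14°C, 23 h, 5–25 s pulses), read by Tenover criteria.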

[2] = system: Pseudomonas aeruginosa; experiment: Antimicrobial activity against carbapenem-resistant Pseudomonas aeruginosa assessed as percent resistant isolates; format: functional; summary of the method: as §1

| Structure (SMILES) | MIC [1] [µg/mL] | Activity [2] [%] |
| --- | --- | --- |
| C[C@H]1[C@H](NC(=O)/C(=N\OC(C)(C)C(=O)O)c2csc(N)n2)C(=O)N1S(=O)(=O)O [AZTREONAM] | > 8 | 33 |
| CC(C)(O/N=C(\C(=O)N[C@@H]1C(=O)N2C(C(=O)[O-])=C(C[n+]3ccccc3)CS[C@H]12)c1csc(N)n1)C(=O)O [CEFTAZIDIME] | > 8 | 28.5 |
| NC[C@H]1O[C@H](O[C@H]2[C@H](O)[C@@H](O[C@H]3O[C@H](CO)[C@@H](O)[C@H](N)[C@H]3O)[C@H](N)C[C@@H]2N)[C@H](N)C[C@@H]1O [TOBRAMYCIN] | > 4 | 55 |
| CC(O)[C@H]1C(=O)N2C(C(=O)O)=C(SCCNC=N)C[C@H]12 (single isomer, unassigned) [IMIPENEM ANHYDROUS] | ≥ 8 | 100 |
| C[C@@H](O)[C@H]1C(=O)N2C(C(=O)O)=C(S[C@@H]3CN[C@H](C(=O)N(C)C)C3)[C@H](C)[C@H]12 [MEROPENEM] | ≥ 8 | 59.5 |
| CCN1CCN(C(=O)N[C@@H](C(=O)N[C@@H]2C(=O)N3[C@@H]2SC(C)(C)[C@@H]3C(=O)O)c2ccccc2)C(=O)C1=O [PIPERACILLIN] | > 64 | 21 |
| CC1(C)S[C@@H]2[C@H](NC(=O)[C@H](C(=O)O)c3ccsc3)C(=O)N2[C@H]1C(=O)O [TICARCILLIN] | > 64 | 28.5 |
| NCC[C@H](O)C(=O)N[C@@H]1C[C@H](N)[C@@H](O[C@H]2O[C@H](CN)[C@@H](O)[C@H](O)[C@H]2O)[C@H](O)[C@H]1O[C@H]1O[C@H](CO)[C@@H](O)[C@H](N)[C@H]1O [AMIKACIN] | > 16 | 19 |
| O=C(O)c1cn(C2CC2)c2cc(N3CCNCC3)c(F)cc2c1=O [CIPROFLOXACIN] | ≥ 2 | 59.5 |
